10 compounds from ChEMBL document CHEMBL1132281, “Compounds that activate the mouse melanocortin-1 receptor identified by screening a small molecule library based upon the beta-turn” (J Med Chem, 1999) can be followed below.

Molecules are shown by their SMILES.

For the assay, the target named is Melanocyte-stimulating hormone receptor (Mus musculus, UniProt Q01727). The assay is described as follows: Agonistic activity against mouse Melanocortin 1 receptor (mMC1R). The class given is functional. The gist of the method: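 HEK-293 cells (DMEM, 10% fetal calf serum) stably expressing the mouse receptor (pCDNA3, G418 selection) were transfected with a CRE/β-galactosidase reporter. At 48 h post-transfection, cells were stimulated for 6 h in DMEM with 0.1 mg/mL BSA and 0.1 mM IBMX, at 10^-4 to 10^-10 M in triplicate. Lysates were read with ONPG at 37° (OD405), and the data were normalized to protein (OD595) and to forskolin (10^-4 M).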
Sequence of Melanocyte-stimulating hormone receptor (Q01727 whole entry): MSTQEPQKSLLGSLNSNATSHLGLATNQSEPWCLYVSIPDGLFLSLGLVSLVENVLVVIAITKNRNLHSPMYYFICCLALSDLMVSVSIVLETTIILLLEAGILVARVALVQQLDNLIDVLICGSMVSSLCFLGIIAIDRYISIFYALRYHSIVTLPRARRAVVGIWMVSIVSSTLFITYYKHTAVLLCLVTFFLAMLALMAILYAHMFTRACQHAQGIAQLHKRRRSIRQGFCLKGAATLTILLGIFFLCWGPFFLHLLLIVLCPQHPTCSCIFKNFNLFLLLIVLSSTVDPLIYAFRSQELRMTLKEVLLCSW
As to `CC(=O)N[C@@H](Cc1c[nH]cn1)C(=O)N[C@H](Cc1ccccc1)C(=O)N[C@@H](CCC(N)=O)C(=O)N[C@H](Cc1c[nH]c2ccccc12)C(N)=O`, the half-maximal effective concentration (EC50) (commonly the midpoint of the concentration-response curve) is 100 µM.

On to `NCCCC[C@H]1NC(=O)[C@H](Cc2c[nH]c3ccccc23)SCCN(CCc2ccccc2)C1=O`, for which the EC50 came out at 63.4 µM.

`CC(=O)N[C@H](Cc1ccccc1)C(=O)N[C@@H](C)C(=O)N[C@H](Cc1c[nH]c2ccccc12)C(N)=O` came in with an EC50 of more than 100 µM.

Compound `CC(=O)N[C@@H](Cc1cnc[nH]1)C(=O)N[C@H](Cc1ccccc1)C(=O)N[C@@H](C)C(=O)N[C@H](Cc1c[nH]c2ccccc12)C(N)=O` showed an EC50 of more than 100 µM.

`CC(=O)N[C@H](Cc1ccccc1)C(=O)NCC(=O)N[C@H](Cc1c[nH]c2ccccc12)C(N)=O`: the EC50 was determined as 100 µM.

The compound `CC(=O)N[C@H](Cc1ccccc1)C(=O)N[C@@H](CCCCN)C(=O)N[C@H](Cc1c[nH]c2ccccc12)C(N)=O` registered an EC50 of more than 100 µM.

Compound `CC(=O)N[C@H](Cc1ccccc1)C(=O)N[C@@H](CCC(N)=O)C(=O)N[C@H](Cc1c[nH]c2ccccc12)C(N)=O` displayed an EC50 of 100 µM.

`CC(=O)N[C@@H](Cc1c[nH]cn1)C(=O)N[C@H](Cc1ccccc1)C(=O)N[C@@H](CCCCN)C(=O)N[C@H](Cc1c[nH]c2ccccc12)C(N)=O` yielded a concentration giving a half-maximal response (EC50) of more than 100 µM.

Regarding `O=C1[C@H]2CCCN2C(=O)C(Cc2ccc3ccccc3c2)SCCN1CCc1c[nH]c2ccccc12` (stereo not given in full), the response was half-maximal at 42.5 µM (EC50).

Compound `CC(=O)N[C@@H](Cc1c[nH]cn1)C(=O)N[C@H](Cc1ccccc1)C(=O)NCC(=O)N[C@H](Cc1c[nH]c2ccccc12)C(N)=O` showed a concentration for a half-maximal effect (EC50) of more than 100 µM.
